Data published in ChEMBL document CHEMBL1134785, “Synthesis and biological evaluation of prostaglandin-F alkylphosphinic acid derivatives as bone anabolic agents for the treatment of osteoporosis” (J Med Chem, 2001).

How the values were obtained:
[1] = test system: Rattus norvegicus; assay: Derived trabecular thickness (um) measured using micro Computed Tomography(CT) after a dose of 3000 ug/kg in Vertebral Bone; type: functional, Trabecula
Procedure, shortened: (§1)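 Micro-CT of the fifth lumbar vertebra, measuring cancellous bone volume and architecture. Rats were 6 months old, OVX 60 days before treatment, then dosed daily for 60 days. Test-agent doses were 10–3000 µg/kg, given as a once-daily subcutaneous injection; 6 mg/kg/day was given to the positive-control group. Groups were compared with vehicle by ANOVA plus LSD test.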

[2] = test system: Rattus norvegicus; assay: Periosteal mineral apposition rate ([…]) measured Histomorphometrically after a dose of 1000 ug/kg in tibial diaphysis; type: functional
Procedure, shortened: (§2)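 Six-month-old rats, bilaterally ovariectomized, 6-8 per group, on natural chow. After 60 days they received once-daily subcutaneous dosing for 60 days at 0.01–3.0 mg/kg. Vehicle was acetate-buffered saline with methylcellulose and polyoxyethylenesorbitan monooleate. Labels were xylenol orange 90 mg/kg before treatment and calcein 10 mg/kg 14 and 4 days before sacrifice. Tibial histomorphometry was read under fluorescent light, with ANOVA/LSD versus vehicle.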

[3] = test system: Rattus norvegicus; assay: Endosteal mineralizing surface Histomorphometrically after a dose of 30 ug/kg in tibial diaphysis; type: functional; procedure, shortened: as §2
[4] = test system: Rattus norvegicus; assay: Tissue area (mm) measured Histomorphometrically after a dose of 10 ug/kg in tibial diaphysis; type: functional
Procedure, shortened: (§3)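 Rats on natural chow (1.46% Ca) were bilaterally ovariectomized at 6 months and left untreated for 60 days. They then received once-daily subcutaneous doses for 60 days, with vehicle of acetate-buffered saline, methylcellulose and polysorbate. Xylenol orange (90 mg/kg) was given before treatment and calcein (10 mg/kg) 14 and 4 days before sacrifice. Tibiae were analysed by fluorescent histomorphometry, 6-8 rats/group, ANOVA/LSD vs vehicle.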

[5] = test system: Rattus norvegicus; assay: Marrow area (mm) measured Histomorphometrically after a dose of 3000 ug/kg in tibial diaphysis; type: functional; procedure, shortened: as §2
[6] = test system: Rattus norvegicus; assay: connectivity density (mm-3) using micro Computed Tomography(CT) after a does of 3000 ug/kg in Vertebral Bone; type: functional
Procedure, shortened: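 Rats were ovariectomized at 6 months of age and, after 60 days, dosed subcutaneously once daily for 60 days, with vehicle of acetate-buffered saline, methylcellulose and polysorbate. At necropsy the fifth lumbar vertebra was scanned by micro-CT to obtain cancellous architecture. Groups were 6-8 rats; results were compared to vehicle by ANOVA with least significant difference test.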

[7] = test system: Rattus norvegicus; assay: Marrow area (mm) measured Histomorphometrically after a dose of 10 ug/kg in tibial diaphysis; type: functional; procedure, shortened: as §2
[8] = test system: Rattus norvegicus; assay: Endosteal eroded surface(%) measured Histomorphometrically after a dose of 1000 ug/kg in tibial diaphysis; type: functional
Procedure, shortened: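 Tibial histomorphometry in 6-month-old rats, OVX 60 days before treatment, then daily injection for 60 days. Vehicle was acetate-buffered saline with methylcellulose and polyoxyethylenesorbitan monooleate. Rats received xylenol orange 90 mg/kg before treatment and calcein 10 mg/kg at 14 and 4 days pre-sacrifice. Rats were killed by cardiac puncture under ketamine/xylazine. Groups were compared with vehicle by ANOVA plus LSD test.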

[9] = test system: Rattus norvegicus; assay: Bone formation rate/bone volume (%/year) bone measured histomorphometrically after a dose of 100 ug/kg in proximal tibial metaphysis; type: functional; conditions: at 100 µg/kg
[10] = test system: Rattus norvegicus; assay: Trabecular no (mm)measured Histomorphometrically after a dose of 300 ug/kg in proximal tibial metaphysis; type: functional, Trabecula
Procedure, shortened: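 Six-month-old rats were ovariectomized, and 60 days later daily subcutaneous dosing began for 60 days, with vehicle of acetate-buffered saline, methylcellulose and polysorbate. Xylenol orange (90 mg/kg) labelled bone pre-treatment and calcein (10 mg/kg) 14 and 4 days pre-sacrifice. Histomorphometry covered the proximal tibial metaphysis 1-4 mm distal to the growth plate-metaphyseal junction. Groups were 6-8 rats, compared by ANOVA/LSD vs vehicle.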

[11] = test system: Rattus norvegicus; assay: Tissue area (mm) measured Histomorphometrically after a dose of 300 ug/kg in tibial diaphysis; type: functional; procedure, shortened: as §3
[12] = test system: Rattus norvegicus; assay: Periosteal mineralizing surface (%) measured Histomorphometrically after a dose of 1000 ug/kg in tibial diaphysis; type: functional; procedure, shortened: as §3
[13] = test system: Rattus norvegicus; assay: Directly measured thickness(um) using micro Computed Tomography(CT) after a dose of 1000 ug/kg in Vertebral Bone; type: functional; procedure, shortened: as §1
[14] = test system: Rattus norvegicus; assay: Marrow area (mm) measured Histomorphometrically after a dose of 300 ug/kg in tibial diaphysis; type: functional; procedure, shortened: as §2

## CP(=O)(O)CCC/C=C\C[C@@H]1[C@@H](/C=C/[C@@H](O)COc2ccccc2)[C@H](O)C[C@@H]1O
[1]
  Derived trabecular thickness: 83.8 µm
[2]
  Periosteal mineral apposition rate: 0 µm/day
[3]
  Endosteal mineralizing surface: 28.72%
[4]
  Tissue area: 5.09 mm
[5]
  Marrow area: 0.74 mm
[6]
  Connectivity density: 55.9 mm**-3
[7]
  Marrow area: 0.93 mm²
[8]
  Endosteal eroded surface: 2.74%
[9]
  Activity: 320.16%
[10]
  Trabecular no.: 1.27 1/mm
[11]
  Tissue area: 5.01 mm
[12]
  Periosteal mineralizing surface: 10.35%
[13]
  Directly measured thickness: 128 µm
[14]
  Marrow area: 0.89 mm
